Source: ChEMBL document CHEMBL4177755, “Combating Drug-Resistant Fungi with Novel Imperfectly Amphipathic Palindromic Peptides” (J Med Chem, 2018)

Experiments:
Candida albicans [1] = experiment: Fungicidal activity against Candida albicans cgmcc 2.2086 after 96 hrs; assay type: functional; conditions: cgmcc 2.2086, 96 h, read-out: MFC99.9
Summary of the method: (§1)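 After the 48 h, 28 °C broth microdilution in MOPS-buffered RPMI 1640 (inoculum (0.5−1) × 10^3 CFU/mL), 50 μL from each well was plated on YM agar for a further 48 h at 28 °C. MFC is the lowest concentration killing at least 99.9% of cells. Triplicate, three biological replicates.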

Escherichia coli [2] = experiment: Antibacterial activity against Escherichia coli ATCC 25922 after 18 hrs in presence of NH4Cl by broth dilution method; assay type: functional; conditions: ATCC 25922, 18 h
Candida albicans [3] = experiment: Antifungal activity against Candida albicans cgmcc 2.2086 in presence of NaCl by broth dilution method; assay type: functional
Salmonella typhimurium = experiment: Antibacterial activity against Salmonella typhimurium ATCC 14028 after 24 hrs; assay type: functional, Salmonella enterica subsp. enterica serovar Typhimurium; conditions: Salmonella enterica, ATCC 14028, 24 h
Summary of the method: (§2)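 Broth microdilution. Mid-log bacteria in MHB at a final (0.5−1) × 10^5 CFU/mL were mixed with equal volumes of peptide serially diluted in 0.2% BSA. Plates were incubated 24 h at 37 °C and read at A492. MIC is the lowest concentration inhibiting 95% of growth. Each test was repeated at least 3 times.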

Candida albicans [4] = experiment: Antifungal activity against Candida albicans 58288 after 48 hrs by broth microdilution method; assay type: functional; conditions: Candida albicans, 58288, 48 h
Summary of the method: (§3)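 Modified CLSI M27-A2 broth microdilution. Yeast at (0.5−1) × 10^3 CFU/mL in MOPS-buffered RPMI 1640 was mixed 1:1 with peptide serially diluted in 0.2% BSA and incubated 48 h at 28 °C. Absorbance was read at 492 nm; MIC is the lowest concentration inhibiting 95% of growth. Triplicate, three biological replicates.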

Staphylococcus aureus [5] = experiment: Bactericidal activity against Staphylococcus aureus ATCC 29213; assay type: functional; conditions: read-out: MBC99.9
Summary of the method: (§4)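 Wells from the 24 h, 37 °C MHB microdilution plates (bacteria at a final (0.5−1) × 10^5 CFU/mL; peptide diluted in 0.2% BSA) were plated on agar and incubated overnight. MBC is the lowest concentration killing >99.9% of cells. Each test was reproduced at least 3 times.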

Staphylococcus aureus [6] = experiment: Bactericidal activity against methicillin-resistant Staphylococcus aureus ATCC 4330; assay type: functional; conditions: read-out: MBC99.9
Summary of the method: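 Bacteria at (0.5−1) × 10^5 CFU/mL in MHB were exposed to serially diluted peptide (0.2% BSA) for 24 h at 37 °C, then 50 μL aliquots were plated on agar overnight. MBC is the lowest concentration killing >99.9% of cells. At least 3 repeats.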

Escherichia coli [7] = experiment: Antibacterial activity against Escherichia coli ATCC 25922 after 18 hrs in presence of CaCl2 by broth dilution method; assay type: functional; conditions: ATCC 25922, 18 h
Pichia kudriavzevii = experiment: Fungicidal activity against Candida krusei cgmcc 2.1857 after 96 hrs; assay type: functional; conditions: cgmcc 2.1857, 96 h, read-out: MFC99.9
Summary of the method: (§5)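 Wells from the 48 h, 28 °C RPMI 1640/MOPS microdilution plates were plated on YM agar and incubated a further 48 h at 28 °C. MFC is the lowest concentration killing at least 99.9% of cells. Run in triplicate with three biological replicates.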

Staphylococcus aureus [8] = experiment: Antibacterial activity against methicillin-resistant Staphylococcus aureus ATCC 4330 after 24 hrs; assay type: functional; conditions: ATCC 4330, 24 h
Summary of the method: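 Modified NCCLS broth microdilution. Mid-log bacteria at (0.5−1) × 10^5 CFU/mL in MHB were mixed 1:1 with peptide serially diluted in 0.2% BSA and incubated 24 h at 37 °C. Absorbance was read at 492 nm; MIC is the lowest concentration inhibiting 95% of growth. At least 3 repeats.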

Candida albicans [9] = experiment: Antifungal activity against Candida albicans isolated from alveolar fluid after 48 hrs by broth microdilution method; assay type: functional; summary of the method: as §3
Escherichia coli [10] = experiment: Antibacterial activity against Escherichia coli 1005 after 24 hrs; assay type: functional; conditions: Escherichia coli, 1005, 24 h; summary of the method: as §2
Candida albicans [11] = experiment: Antifungal activity against Candida albicans SP3876 after 48 hrs by broth microdilution method; assay type: functional; conditions: SP3876, 48 h; summary of the method: as §3
Escherichia coli [12] = experiment: Bactericidal activity against Escherichia coli 1005; assay type: functional; conditions: read-out: MBC99.9; summary of the method: as §4
Candida albicans [13] = experiment: Antifungal activity against Candida albicans cgmcc 2.2086 in presence of ZnCl2 by broth dilution method; assay type: functional
Candida albicans [14] = experiment: Antifungal activity against Candida albicans 14936 after 48 hrs by broth microdilution method; assay type: functional; conditions: Candida albicans, 14936, 48 h; summary of the method: as §3
Candida albicans [15] = experiment: Fungicidal activity against Candida albicans SP3902 after 96 hrs; assay type: functional; conditions: SP3902, 96 h, read-out: MFC99.9; summary of the method: as §1
Escherichia coli [16] = experiment: Antibacterial activity against Escherichia coli ATCC 25922 after 18 hrs in presence of ZnCl2 by broth dilution method; assay type: functional; conditions: ATCC 25922, 18 h
Staphylococcus aureus [17] = experiment: Bactericidal activity against Staphylococcus aureus ATCC 25923; assay type: functional; conditions: read-out: MBC99.9; summary of the method: as §4
Candida albicans [18] = experiment: Fungicidal activity against Candida albicans isolated from alveolar fluid after 96 hrs; assay type: functional; conditions: read-out: MFC99.9; summary of the method: as §1
[19] = Cytotoxicity against HEK293T cells assessed as cell viability at 2 to 64 uM after 24 hrs by MTT assay relative to control; assay type: cell-based, HEK-293T; conditions: human, read-out: Activity
Summary of the method: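 MTT viability assay. RAW264.7 or HEK293T cells at (1.0−2.0) × 10^5 per well were exposed to a peptide concentration series for 24 h at 37 °C in 5% CO2. MTT was then added at 0.5 mg/mL final for 4 h; formazan was dissolved in DMSO and read at 570 nm. Results average three independent trials.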

Candida albicans [20] = experiment: Antifungal activity against Candida albicans cgmcc 2.2086 in presence of CaCl2 by broth dilution method; assay type: functional
Erythrocyte = experiment: Hemolytic activity in human RBC after 1 hr; assay type: ADME, cell-based
Summary of the method: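 Fresh human erythrocytes, diluted 10-fold in PBS pH 7.4, were mixed with equal volumes of peptide and held 1 h at 37 °C. After centrifugation at 1000g, supernatant hemoglobin was read at 576 nm. PBS set 0% and 0.1% Triton X-100 set 100% lysis. MHC is the concentration causing 10% hemolysis. At least three experiments were run, each in technical triplicate.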

Candida albicans [21] = experiment: Fungicidal activity against Candida albicans SP3876 after 96 hrs; assay type: functional; conditions: SP3876, 96 h, read-out: MFC99.9; summary of the method: as §1
Candida albicans [22] = experiment: Fungicidal activity against fluconazole-resistant Candida albicans 56452 after 96 hrs; assay type: functional; conditions: Candida albicans, 56452, 96 h; read-out: MFC99.9; summary of the method: as §1
Candida albicans [23] = experiment: Fungicidal activity against Candida albicans 58288 after 96 hrs; assay type: functional; conditions: Candida albicans, 58288, 96 h; read-out: MFC99.9; summary of the method: as §1
Escherichia coli [24] = experiment: Antibacterial activity against Escherichia coli ATCC 25922 after 24 hrs; assay type: functional; conditions: ATCC 25922, 24 h; summary of the method: as §2
Candida albicans [25] = experiment: Antifungal activity against Candida albicans cgmcc 2.2086 in presence of MgCl2 by broth dilution method; assay type: functional
Candida albicans [26] = experiment: Fungicidal activity against Candida albicans SP3903 after 96 hrs; assay type: functional; conditions: SP3903, 96 h, read-out: MFC99.9; summary of the method: as §1
[27] = system: Staphylococcus epidermidis; experiment: Antibacterial activity against Staphylococcus epidermidis ATCC 12228 after 24 hrs; assay type: functional; conditions: ATCC 12228, 24 h; summary of the method: as §2
Candida tropicalis = experiment: Fungicidal activity against Candida tropicalis cgmcc 2.1975 after 96 hrs; assay type: functional; conditions: cgmcc 2.1975, 96 h, read-out: MFC99.9; summary of the method: as §5

Substance | MFC (Candida albicans [1]) | MIC (Escherichia coli [2]) | MIC (Candida albicans [3]) | MIC95 (Salmonella typhimurium) | MIC95 (Candida albicans [4]) | MBC (Staphylococcus aureus [5]) | MBC (Staphylococcus aureus [6]) | MIC (Escherichia coli [7]) | MFC (Pichia kudriavzevii) | MIC95 (Staphylococcus aureus [8]) | MIC95 (Candida albicans [9]) | MIC95 (Escherichia coli [10]) | MIC95 (Candida albicans [11]) | MBC (Escherichia coli [12]) | MIC (Candida albicans [13]) | MIC95 (Candida albicans [14]) | MFC (Candida albicans [15]) | MIC (Escherichia coli [16]) | MBC (Staphylococcus aureus [17]) | MFC (Candida albicans [18]) | other results
H-RRLRLLLRLRR-NH2 | 16 µM | 4 µM | 64 µM | 4 µM | 8 µM | 16 µM | 16 µM | 4 µM | 8 µM | 8 µM | 4 µM | 4 µM | 4 µM | 4 µM | 8 µM | 8 µM | 4 µM | 4 µM | 8 µM | 8 µM | viability at 24 h, up to 64 µM [19]: 70 to 80%; MIC (Candida albicans [20]): 64 µM; HC10 (Erythrocyte): > 128 µM; MFC (Candida albicans [21]): 4 µM; MFC (Candida albicans [22]): 8 µM; MFC (Candida albicans [23]): 8 µM; MIC95 (Escherichia coli [24]): 4 µM; MIC (Candida albicans [25]): 8 µM; MFC (Candida albicans [26]): 2 µM; MIC95 [27]: 4 µM; MFC (Candida tropicalis): 4 µM
H-RIIRRIRRIIR-NH2 | 64 µM | 16 µM | 64 µM | 16 µM | 8 µM | > 64 µM | 16 µM | 32 µM | 8 µM | 16 µM | 16 µM | 8 µM | 8 µM | 8 µM | 64 µM | 8 µM | 16 µM | 16 µM | 64 µM | 32 µM | viability at 24 h, up to 64 µM [19]: 70 to 80%; MIC (Candida albicans [20]): 64 µM; HC10 (Erythrocyte): > 128 µM; MFC (Candida albicans [21]): 16 µM; MFC (Candida albicans [22]): 8 µM; MFC (Candida albicans [23]): 16 µM; MIC95 (Escherichia coli [24]): 16 µM; MIC (Candida albicans [25]): 32 µM; MFC (Candida albicans [26]): 4 µM; MIC95 [27]: 16 µM; MFC (Candida tropicalis): 2 µM
H-RRFRFFFRFRR-NH2 | 16 µM | 4 µM | 16 µM | 4 µM | 2 µM | 8 µM | 8 µM | 4 µM | 2 µM | 4 µM | 4 µM | 4 µM | 4 µM | 4 µM | 4 µM | 4 µM | 4 µM | 2 µM | 16 µM | 8 µM | viability at 24 h, up to 64 µM [19]: 70 to 80%; MIC (Candida albicans [20]): 16 µM; HC10 (Erythrocyte): > 128 µM; MFC (Candida albicans [21]): 4 µM; MFC (Candida albicans [22]): 4 µM; MFC (Candida albicans [23]): 8 µM; MIC95 (Escherichia coli [24]): 4 µM; MIC (Candida albicans [25]): 4 µM; MFC (Candida albicans [26]): 2 µM; MIC95 [27]: 4 µM; MFC (Candida tropicalis): 2 µM
H-IIRRIRRII-NH2 | 64 µM | 32 µM | 64 µM | 64 µM | > 64 µM | > 64 µM | > 64 µM | 64 µM | 16 µM | 64 µM | 64 µM | 16 µM | > 64 µM | 32 µM | 64 µM | > 64 µM | > 64 µM | 32 µM | > 64 µM | > 64 µM | viability at 24 h, up to 64 µM [19]: 70 to 80%; MIC (Candida albicans [20]): 64 µM; HC10 (Erythrocyte): > 128 µM; MFC (Candida albicans [21]): > 64 µM; MFC (Candida albicans [22]): 64 µM; MFC (Candida albicans [23]): 64 µM; MIC95 (Escherichia coli [24]): 32 µM; MIC (Candida albicans [25]): 64 µM; MFC (Candida albicans [26]): > 64 µM; MIC95 [27]: 64 µM; MFC (Candida tropicalis): 8 µM
